In assay [1] the target is T1, Protein cereblon/Histone-lysine N-methyltransferase EZH2 (Homo sapiens) (UniProt Q15910+Q96SW2). The assay is described as follows: PROTAC activity at CRBN E3 ligase/EZH2 in PRC2 complex in human WSUDLCL2 cells assessed as downregulation of RbAp48 expression at 1 uM pretreated with lenalidomide for 4 hrs followed by compound addition and measured after 48 hrs by Western blot analysis. It counts as cell-based. A digest of the protocol:
(§1)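 WSU-DLCL-2 cells pretreated 4 h with the named inhibitor, then compound added and incubated a further 48 h. EZH2, SUZ12, EED and RbAp48 measured by western blot (nitrocellulose transfer, skim-milk block, primary antibody overnight at 4 °C, chemiluminescent detection).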

Assay [2] has as its target T1, Protein cereblon/Histone-lysine N-methyltransferase EZH2 (Homo sapiens). The assay is described as follows: PROTAC activity at CRBN E3 ligase/EZH2 in PRC2 complex in human WSUDLCL2 cells assessed as induction of EZH2 degradation at 1 uM incubated for 48 hrs by Western blot analysis relative to control. It is filed as cell-based. A digest of the protocol: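 WSU-DLCL-2 cells exposed to 1 μM compound for 48 h, with DMSO-treated cells as control. Bands quantified by densitometry and normalized to GAPDH. Mean SD from three independent experiments, t-test versus DMSO.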
Background: Immunoblotting shows a protein as a band on a membrane.

Assay [3] has the same target. The assay is described as follows: PROTAC activity at CRBN E3 ligase/EZH2 in PRC2 complex in human WSUDLCL2 cells assessed as induction of EZH2 degradation by measuring reduction in EZH2 protein level at 1 uM measured after 48 to 72 hrs by Western blot analysis. It counts as cell-based. The note with it: time 48-72 hrs.
Assay [4] shares this target. The assay is described as follows: PROTAC activity at CRBN E3 ligase/EZH2 in PRC2 complex in human WSUDLCL2 cells assessed as induction of EED degradation incubated for 48 hrs by Western blot analysis. It counts as cell-based. The note with it: dose 1-10 µM.
The test system of assay [5] is NCI-H1299. The assay is described as follows: Downregulation of CENPK mRNA expression in human NCI-H1299 cells at 10 uM incubated for 48 hrs by qRT-PCR analysis. It counts as functional, cell-based. A digest of the protocol: (§2)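 Cells treated 48 h. Total RNA extracted with Trizol, reverse-transcribed, and SYBR RT-qPCR run: 95 °C 30 s, then 40 cycles of 95 °C 6 s and 60 °C 20 s. mRNA normalized to the DMSO-treated group. Mean SD of three independent experiments, t-test versus DMSO.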
For orientation: Quantitative PCR measures a nucleic acid by following its amplification.

Assay [6] addresses T1, Protein cereblon/Histone-lysine N-methyltransferase EZH2 (Homo sapiens). The assay is described as follows: PROTAC activity at CRBN E3 ligase/EZH2 in PRC2 complex in human WSUDLCL2 cells assessed as induction of SUZ12 degradation by measuring reduction in SUZ12 protein level at 1 uM measured after 48 to 72 hrs by Western blot analysis. To be noted: time 48-72 hrs. It is filed as cell-based.

Assay [7] shares this target. The assay is described as follows: PROTAC activity at CRBN E3 ligase/EZH2 in PRC2 complex in human WSUDLCL2 cells assessed as downregulation of RbAp48 expression at 1 uM pretreated with GSK126 for 4 hrs followed by compound addition and measured after 48 hrs by Western blot analysis. It counts as cell-based. In a few lines: as §1
Assay [8] has the same target. The assay is described as follows: PROTAC activity at CRBN E3 ligase/EZH2 in PRC2 complex in human LNCaP cells assessed as reduction in H3K27me3 level at 1 uM incubated for 48 hrs by Western blot analysis. It is filed as cell-based. In a few lines:
(§3)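 Cells cultured in DMEM or RPMI 1640 with 10% FBS and 1% penicillin-streptomycin, 37 °C, 5% CO2; exposed to 1 μM compound for 48 h. Lysates run on SDS-PAGE and transferred to nitrocellulose. Blocked 2 h in 5% skim milk, primary antibody overnight at 4 °C, then secondary antibody. Chemiluminescent detection of PRC2 subunits and H3K27me3.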

For assay [9], the system named is Pfeiffer. The assay is described as follows: Upregulation of CDKN2A mRNA expression in human Pfeiffer cells at 1 uM incubated for 48 hrs by qRT-PCR analysis. It is filed as functional, cell-based. A digest of the protocol:
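WSU-DLCL-2 or Pfeiffer cells treated 48 h. Trizol RNA extraction, reverse transcription, SYBR qPCR (95 °C 30 s; 40 cycles of 95 °C 6 s, 60 °C 20 s). mRNA normalized to DMSO-treated cells; mean ± SD of three independent experiments, t-test.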

The target of assay [10] is T1, Protein cereblon/Histone-lysine N-methyltransferase EZH2 (Homo sapiens). The assay is described as follows: PROTAC activity at CRBN E3 ligase/EZH2 in PRC2 complex in human WSUDLCL2 cells assessed as downregulation of EZH2 expression at 1 uM pretreated with MLN4924 for 4 hrs followed by compound addition and measured after 48 hrs by Western blot analysis. It is filed as cell-based. In a few lines: as §1

The target is the same in assay [11]. The assay is described as follows: PROTAC activity at CRBN E3 ligase/EZH2 in PRC2 complex in human WSUDLCL2 cells assessed as downregulation of RbAp48 expression at 1 uM pretreated with EED226 for 4 hrs followed by compound addition and measured after 48 hrs by Western blot analysis. It counts as cell-based. In a few lines:
as §1

The target is the same in assay [12]. The assay is described as follows: PROTAC activity at CRBN E3 ligase/EZH2 in PRC2 complex in human WSUDLCL2 cells assessed as downregulation of SUZ12 expression at 1 uM pretreated with lenalidomide for 4 hrs followed by compound addition and measured after 48 hrs by Western blot analysis. It counts as cell-based. In a few lines:
as §1

Assay [13] has the same target. The assay is described as follows: PROTAC activity at CRBN E3 ligase/EZH2 in PRC2 complex in human WSUDLCL2 cells assessed as downregulation of EED expression at 1 uM pretreated with EED226 for 4 hrs followed by compound addition and measured after 48 hrs by Western blot analysis. It counts as cell-based. A digest of the protocol: as §1
The test system of assay [14] is WSUDLCL2. The assay is described as follows: Effect on Histone H3 methylation in human WSUDLCL2 cells assessed as reduction in H3K27me1 levels at upto 10 uM incubated for 48 hrs by Western blot analysis. The note with it: dose microM <=10, time 48.0 hrs. It counts as functional, cell-based. A digest of the protocol:
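Lysates run on SDS-PAGE and transferred to nitrocellulose. Membranes blocked with 5% skim milk for 2 h, primary antibody applied overnight at 4 °C, then secondary antibody and chemiluminescent detection of histone H3 methylation marks.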

The target of assay [15] is T1, Protein cereblon/Histone-lysine N-methyltransferase EZH2 (Homo sapiens). The assay is described as follows: PROTAC activity at CRBN E3 ligase/EZH2 in PRC2 complex in human WSUDLCL2 cells assessed as downregulation of EZH2 expression at 1 uM pretreated with EED226 for 4 hrs followed by compound addition and measured after 48 hrs by Western blot analysis. It counts as cell-based. A digest of the protocol: as §1

Assay [16] shares this target. The assay is described as follows: PROTAC activity at CRBN E3 ligase/EZH2 in PRC2 complex in human DU-145 cells assessed as induction of RbAp48 degradation by measuring reduction in RbAp48 protein level at 1 uM incubated for 48 hrs by Western blot analysis. It counts as cell-based. In a few lines:
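Cancer cell lines exposed to 1 μM compound for 48 h. Lysates immunoblotted (SDS-PAGE, nitrocellulose, 5% milk block, primary antibody overnight at 4 °C) for EZH2, SUZ12, EED, RbAp48 and H3K27me3. Bands quantified by densitometry and normalized to GAPDH.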

Assay [17] has the same target. The assay is described as follows: PROTAC activity at CRBN E3 ligase/EZH2 in PRC2 complex in human SK-OV-3 cells assessed as reduction in H3K27me3 level at 1 uM incubated for 48 hrs by Western blot analysis. It is filed as cell-based. In a few lines:
as §3

The subject of assay [18] is MDA-MB-468. The assay is described as follows: Downregulation of CEP76 mRNA expression in human MDA-MB-468 cells at 10 uM incubated for 48 hrs by qRT-PCR analysis. It is filed as functional, cell-based. A digest of the protocol: as §2

Calls of active or inactive are those of the source. No cut-off for these calls is given here.

T1 sequence (Q15910 whole entry, looked up): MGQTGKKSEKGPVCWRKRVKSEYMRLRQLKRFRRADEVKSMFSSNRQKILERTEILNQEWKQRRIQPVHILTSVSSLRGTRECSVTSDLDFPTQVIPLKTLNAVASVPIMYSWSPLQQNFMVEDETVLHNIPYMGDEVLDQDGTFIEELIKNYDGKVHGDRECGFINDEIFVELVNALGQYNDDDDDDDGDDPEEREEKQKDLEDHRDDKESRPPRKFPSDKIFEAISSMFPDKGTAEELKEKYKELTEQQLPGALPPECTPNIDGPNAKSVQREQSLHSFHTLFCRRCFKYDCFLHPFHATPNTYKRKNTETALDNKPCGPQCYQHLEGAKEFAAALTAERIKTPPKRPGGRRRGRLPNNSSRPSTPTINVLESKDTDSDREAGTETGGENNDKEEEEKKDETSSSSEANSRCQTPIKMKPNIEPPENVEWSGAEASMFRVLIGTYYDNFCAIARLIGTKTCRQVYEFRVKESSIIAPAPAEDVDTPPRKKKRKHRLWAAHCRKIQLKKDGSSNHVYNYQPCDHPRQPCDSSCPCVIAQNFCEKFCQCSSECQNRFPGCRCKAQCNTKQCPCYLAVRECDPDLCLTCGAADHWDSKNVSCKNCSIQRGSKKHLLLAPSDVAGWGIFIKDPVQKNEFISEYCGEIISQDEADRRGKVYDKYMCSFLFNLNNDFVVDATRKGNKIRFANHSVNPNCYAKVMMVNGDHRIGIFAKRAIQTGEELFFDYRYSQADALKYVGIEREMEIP
T1 sequence (Q96SW2 whole entry, looked up): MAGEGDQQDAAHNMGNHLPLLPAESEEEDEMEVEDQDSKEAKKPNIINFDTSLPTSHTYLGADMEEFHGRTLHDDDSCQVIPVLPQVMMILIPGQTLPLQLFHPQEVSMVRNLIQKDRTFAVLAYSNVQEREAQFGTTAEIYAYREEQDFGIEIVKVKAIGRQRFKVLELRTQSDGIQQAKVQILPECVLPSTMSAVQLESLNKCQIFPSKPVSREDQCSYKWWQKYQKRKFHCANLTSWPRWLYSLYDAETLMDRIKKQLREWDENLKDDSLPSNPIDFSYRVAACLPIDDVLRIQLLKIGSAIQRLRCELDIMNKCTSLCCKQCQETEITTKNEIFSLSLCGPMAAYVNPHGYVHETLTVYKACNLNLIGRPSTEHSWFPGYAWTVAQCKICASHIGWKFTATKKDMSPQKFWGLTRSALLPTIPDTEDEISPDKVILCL

Turning to `CCN(c1cc(-c2ccc(CN3CCN(CCCCCCCOc4cccc5c4C(=O)N(C4CCC(=O)NC4=O)C5=O)CC3)cc2)cc(C(=O)NCc2c(C)cc(C)[nH]c2=O)c1C)C1CCOCC1` (stereo not drawn), the outcome in [1], in [7], in assay [9], in assay [10], in [12] and in assay [14] was inactive. Besides, the Activity in [2] is 72%; in [4] it was “Dose-Dependent Effect”. The outcome in assay [3], in assay [5], in assay [6], in assay [8], in assay [11] and in assay [13] was Active. For the same compound, the outcome in assay [15], in assay [16], in assay [17] and in [18] was Active.

Values taken from ChEMBL document CHEMBL5038571, “Design and Synthesis of EZH2-Based PROTACs to Degrade the PRC2 Complex for Targeting the Noncatalytic Activity of EZH2” (J Med Chem, 2021).
